From ChEMBL document CHEMBL1149909, “Aurocitrin and related polyketide metabolites from the wood-decay fungus Hypocrea sp. BCC 14122” (J Nat Prod, 2008)

How the values were obtained:
Plasmodium falciparum = test: Antimalarial activity against multidrug-resistant Plasmodium falciparum K1 by microculture radioisotope technique; format: functional, organism-based
NCI-H187 = test: Cytotoxicity against human NCI-H187 cells by colorimetric method; format: functional, cell-based
How it was run: (§1)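 Colorimetric cytotoxicity read-out on four cell lines: KB (oral human epidermoid carcinoma), BC (human breast cancer), NCI-H187 (human small cell lung cancer) and Vero (African green monkey kidney […]). A reference compound was run alongside.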

Vero = test: Cytotoxicity against african green monkey Vero cells by colorimetric method; format: cell-based; settings: Chlorocebus sabaeus; how it was run: as §1
KB = test: Cytotoxicity against human KB cells by colorimetric method; format: functional, cell-based; how it was run: as §1
[1] = Cytotoxicity against human BC cells by colorimetric method; format: functional, cell-based; how it was run: as §1

`C[C@H]1[C@@H](O)O[C@@H]2O[C@@]3(C)CC[C@H]4[C@H](C)CC[C@@H]1[C@@]24OO3` [ARTENIMOL] showed an IC50 (Plasmodium falciparum) of 4.5 nM.
`Cc1c2ccncc2c(C)c2c1[nH]c1ccccc12` [ELLIPTECINE] gave an IC50 (NCI-H187) of 2000 nM, an IC50 (Vero) of 2100 nM and an IC50 (KB) of 2200 nM. The IC50 [1] was 1200 nM.
